The values that follow come from ChEMBL document CHEMBL1152414, “Synthesis, antimalarial activity and cytotoxicity of substituted 3,6-diphenyl-[1,2,4,5]tetraoxanes” (Bioorg Med Chem, 2009).

SMILES strings stand for the structures. Where only a bound is given, the exact number is not on record here.

Data set [1] deals with Vero. The experiment in a line: Cytotoxicity against african green monkey Vero cells upto 16.72 uM after 48 hrs by neutral red assay. The conditions noted are these: chlorocebus sabaeus. It is filed as cell-based. An outline of the steps: (§1)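 Vero monkey kidney cells seeded at 25,000 cells/well and grown 24 h, then exposed to samples at several concentrations for 48 h. Viable cells counted by Neutral Red uptake. IC50 taken from dose-response curves; doxorubicin run as positive control.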

For data set [2], the system named is Plasmodium falciparum. The experiment in a line: Antimalarial activity after 72 hrs against chloroquine-sensitive Plasmodium falciparum D6 by Malstat LDH activity. It counts as functional, organism-based. Particulars: D6, 72 h. An outline of the steps:
(§2)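 P. falciparum (D6 or W2) infected red cell suspension at 2% parasitemia and 2% hematocrit in RPMI 1640 with 10% human serum and amikacin, added to serially diluted samples. Incubated 72 h at 37 °C under 90% N2/5% O2/5% CO2. Parasite LDH read with Malstat reagent and NBT/PES, acetic acid stop, 650 nm. IC50 taken from dose-response curves; artemisinin and chloroquine run as controls.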

Data set [3] in a line: Selectivity index, ratio of IC50 for african green monkey (Cercopithecus aethiops) Vero cells to IC50 for chloroquine-resistant Plasmodium falciparum W2. It counts as toxicity, cell-based. Particulars: read-out: Ratio IC50. A digest of the protocol: (§3)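 Selectivity index is Vero cytotoxicity IC50 (Neutral Red, 48 h) divided by P. falciparum D6 or W2 IC50 (parasite LDH, 72 h).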

Data set [4] is described as follows: Selectivity index, ratio of IC50 for african green monkey (Cercopithecus aethiops) Vero cells to IC50 for chloroquine-sensitive Plasmodium falciparum D6. It is filed as toxicity, cell-based. Particulars: read-out: Ratio IC50. An outline of the steps:
as §3

Data set [5] concerns Plasmodium falciparum. As to the kind of experiment: Antimalarial activity after 72 hrs against chloroquine-resistant Plasmodium falciparum W2 by Malstat LDH activity. It is filed as functional, organism-based. Particulars: W2, 72 h. A digest of the protocol:
as §2

The next data set relates to SK-MEL. The experiment in a line: Cytotoxicity human SK-MEL cells upto 30 uM after 48 hrs by neutral red assay. It is filed as cell-based.
Data set [6] can be described thus: Cytotoxicity pig LLC-PK11 cells upto 30 uM after 48 hrs by neutral red assay. It counts as cell-based, Sus scrofa. Particulars: llc-pk11, 48 h.
In another data set the test system is KB. The experiment in a line: Cytotoxicity human KB cells upto 30 uM after 48 hrs by neutral red assay. It is filed as cell-based.
For another data set, the system named is BT-549. As to the kind of experiment: Cytotoxicity human BT549 cells upto 30 uM after 48 hrs by neutral red assay. It counts as cell-based. Particulars: bt-549, 48 h.
Data set [7] relates to Vero. As to the kind of experiment: Cytotoxicity against african green monkey Vero cells upto 30 uM after 48 hrs by neutral red assay. It is filed as cell-based. The conditions noted are these: chlorocebus sabaeus. A digest of the protocol:
as §1

The subject of another data set is SK-OV-3. The experiment in a line: Cytotoxicity human SKOV3 cells upto 30 uM after 48 hrs by neutral red assay. Particulars: sk-ov-3, 48 h. It is filed as cell-based.

`CCCc1ccc(C2OOC(c3ccc(C)cc3)OO2)cc1` (stereo not drawn): the Activity result with Vero [1] is on record as “Non-toxic”. Besides, the values for the IC50 in the data set with Plasmodium falciparum [2] and in the data set with Plasmodium falciparum [5] were 1990 nM and 1060 nM, respectively. Also, the values for the selectivity ratio in [3] and in data set [4] were > 14.9 and > 7.9, respectively.
For the molecule `COc1ccc(C2OOC(c3cccc(C)c3)OO2)cc1` (stereo not drawn), the Activity entry with Vero [1] is recorded as “Non-toxic”. Besides, the IC50 stood at 420 nM in the data set with Plasmodium falciparum [2] and 620 nM with Plasmodium falciparum [5]. Also, the selectivity ratio is > 26.4 in [3] and > 39.7 in [4].
`CCCc1ccc(C2OOC(c3ccc(CCC)cc3)OO2)cc1` (stereo not drawn): the Activity result (in the data set with SK-MEL; in data set [6]; with Vero [1]; with KB; with BT-549; with Vero [7]) was “Non-toxic” each time. In the data set with SK-OV-3, the Activity result is “Non-toxic”. Also, the IC50 in the data set with Plasmodium falciparum [2] is 610 nM; in the data set with Plasmodium falciparum [5] it was 760 nM. The selectivity ratio in data set [3] was > 19; in data set [4], > 23.8.
As for `CC(C)(C)c1ccc(C2OOC(c3ccc(C(C)(C)C)cc3)OO2)cc1` (stereo not drawn), the Activity entry in the data set with Vero [1] is listed as “Non-toxic”. In addition, the IC50 with Plasmodium falciparum [2] stood at 2190 nM; in the data set with Plasmodium falciparum [5], 3930 nM. In addition, the selectivity ratio in data set [3] is > 3.4; in [4], > 6.1.
Regarding `CCc1ccc(C2OOC(c3ccc(CC)cc3)OO2)cc1` (stereo not drawn), the Activity result (in the data set with SK-MEL; in data set [6]; in the data set on Vero [1]; in the data set on KB; with BT-549; in the data set on Vero [7]) was “Non-toxic” in each case. The Activity result in the data set with SK-OV-3 is recorded as “Non-toxic”. 990 nM corresponded to half-maximal inhibition in the data set on Plasmodium falciparum [2] (IC50). Also, the selectivity ratio in data set [3] and in [4] was > 15.9 each time.
For the molecule `COc1ccc(C2OOC(c3ccc(C(C)C)cc3)OO2)cc1` (stereo not drawn), the Activity result with Vero [1] is reported as “Non-toxic”. Further, the IC50 was determined as 7900 nM in the data set with Plasmodium falciparum [2] and 5690 nM in the data set on Plasmodium falciparum [5]. The selectivity ratio in [3] was > 2.6; in data set [4] it was > 1.9.
On to `Cc1cccc(C2OOC(c3ccccc3)OO2)c1` (stereo not drawn), for which the Activity result with Vero [1] is “Non-toxic”. The values for the IC50 in the data set with Plasmodium falciparum [2] and in the data set with Plasmodium falciparum [5] were 500 nM and 460 nM, respectively. The selectivity ratio in data set [3] was > 39.7; in [4], > 36.8.
The like results for `Cc1ccc(C2OOC(c3ccc(C(C)(C)C)cc3)OO2)cc1` (stereo not drawn) were, in that order, “Non-toxic”, 600 nM, 790 nM, > 19 and > 25.1.
For `COc1ccc(C2OOC(c3ccc(C)cc3)OO2)cc1` (stereo not drawn), the Activity result with Vero [1] is “Non-toxic”. The IC50 stood at 760 nM in the data set with Plasmodium falciparum [2] and 1080 nM in the data set with Plasmodium falciparum [5]. In addition, the selectivity ratio in data set [3] is > 15.4; in data set [4] it was > 21.6.
The like results for `COc1ccc(C2OOC(c3ccc(C(C)(C)C)cc3)OO2)cc1` (stereo not drawn) were, in that order, “Non-toxic”, 540 nM, 640 nM, > 22.7 and > 26.4.
On the same counts, the results for `Cc1ccc(C2OOC(c3ccc(C(C)C)cc3)OO2)cc1` (stereo not drawn) are “Non-toxic”, 590 nM, 770 nM, > 20.9 and > 26.4.
The like results for `CCc1ccc(C2OOC(c3ccc(C)cc3)OO2)cc1` (stereo not drawn) were, in that order, “Non-toxic”, 380 nM, 450 nM, > 36.7 and > 43.6.
Turning to `CCc1ccc(C2OOC(c3ccc(C(C)C)cc3)OO2)cc1` (stereo not drawn), the Activity result with Vero [1] is “Non-toxic”. Moreover, the IC50 came out at 450 nM with Plasmodium falciparum [2] and 570 nM in the data set with Plasmodium falciparum [5]. Moreover, the selectivity ratio was > 26.4 in [3] and > 34 in data set [4].
As for `CCCc1ccc(C2OOC(c3ccc(C(C)(C)C)cc3)OO2)cc1` (stereo not drawn), the Activity entry with Vero [1] is “Non-toxic”. Further, the IC50 with Plasmodium falciparum [2] came to 4090 nM; in the data set on Plasmodium falciparum [5] it was 2630 nM. Moreover, the results for the selectivity ratio in data set [3] and in data set [4] were > 5.3 and > 3.4, respectively.
Regarding `CC(C)c1ccc(C2OOC(c3ccc(C(C)(C)C)cc3)OO2)cc1` (stereo not drawn), the Activity entry with Vero [1] is “Non-toxic”. For the same molecule, the IC50 with Plasmodium falciparum [2] is 13900 nM; in the data set with Plasmodium falciparum [5], 9340 nM. The selectivity ratio in data set [3] was > 1.5; in data set [4], > 1.
As to `Cc1ccc(C2OOC(c3ccccc3C)OO2)cc1` (stereo not drawn), the Activity result in the data set with Vero [1] was “Non-toxic”. For the same molecule, the IC50 was found to be 3050 nM in the data set with Plasmodium falciparum [2] and 2200 nM in the data set on Plasmodium falciparum [5]. For the same molecule, the selectivity ratio was > 7.9 in data set [3] and > 5.7 in data set [4].
The like results for `CCCc1ccc(C2OOC(c3ccc(C(C)C)cc3)OO2)cc1` (stereo not drawn) were, in that order, “Non-toxic”, 960 nM, 800 nM, > 18.3 and > 15.4.
Turning to `C[C@@H]1CC[C@H]2[C@@H](C)C(=O)O[C@@H]3O[C@@]4(C)CC[C@@H]1[C@]32OO4` [ARTEMISININ], the Activity result with Vero [1] is “Non-toxic”. Besides, the selectivity ratio in data set [3] was > 1400; in data set [4] it was > 476. In the data set with Plasmodium falciparum [5], the IC50 was found to be 15 nM.
For `CCc1ccc(C2OOC(c3ccc(C(C)(C)C)cc3)OO2)cc1` (stereo not drawn), the Activity entry in the data set on Vero [1] is “Non-toxic”. In addition, the IC50 with Plasmodium falciparum [2] turned out to be 5480 nM; in the data set on Plasmodium falciparum [5], 3650 nM. In addition, the values for the selectivity ratio in data set [3] and in [4] were > 4 and > 2.6, respectively.
The like results for `CCCc1ccc(C2OOC(c3ccc(OC)cc3)OO2)cc1` (stereo not drawn) were, in that order, “Non-toxic”, 940 nM, 660 nM, > 22.7 and > 15.8.
On the same counts, the results for `Cc1cccc(C2OOC(c3ccccc3C)OO2)c1` (stereo not drawn) are “Non-toxic”, 1030 nM, 1360 nM, > 12.9 and > 17.
On the same counts, the results for `CCc1ccc(C2OOC(c3cccc(C)c3)OO2)cc1` (stereo not drawn) are “Non-toxic”, 350 nM, 560 nM, > 29.8 and > 47.6.
As for `CCN(CC)CCCC(C)Nc1ccnc2cc(Cl)ccc12` (stereo not drawn) [CHLOROQUINE], the Activity result in the data set on Vero [1] is on record as “Non-toxic”.
Take `Cc1ccc(C2OOC(c3cccc(C)c3)OO2)cc1` (stereo not drawn): the Activity entry in the data set with Vero [1] is recorded as “Non-toxic”. In addition, the IC50 in the data set with Plasmodium falciparum [2] was determined as 670 nM; in the data set on Plasmodium falciparum [5], 1030 nM. Further, the selectivity ratio in data set [3] was > 17; in data set [4], > 25.1.
For `Cc1ccc(C2OOC(c3ccc(C=O)cc3)OO2)cc1` (stereo not drawn), the Activity entry in the data set with Vero [1] is on record as “Non-toxic”.
Turning to `CCCCc1ccc(C2OOC(c3ccc(CCCC)cc3)OO2)cc1` (stereo not drawn), the Activity entry in the data set with Vero [1] was “Non-toxic”. The IC50 amounted to 3650 nM with Plasmodium falciparum [2] and 4770 nM in the data set with Plasmodium falciparum [5]. Also, the selectivity ratio in data set [3] was > 2.8; in data set [4], > 3.7.
The like results for `Cc1ccc(C2OOC(c3ccccc3)OO2)cc1` (stereo not drawn) were, in that order, “Non-toxic”, 930 nM, 1080 nM, > 17 and > 19.8.
As for `CC(C)c1ccc(C2OOC(c3ccc(C(C)C)cc3)OO2)cc1` (stereo not drawn), the Activity result (in the data set with SK-MEL; in [6]; in the data set on Vero [1]; in the data set with KB; with BT-549; with Vero [7]) was “Non-toxic” in each case. Further, the Activity entry in the data set with SK-OV-3 is reported as “Non-toxic”. The IC50 in the data set with Plasmodium falciparum [2] was 670 nM; in the data set with Plasmodium falciparum [5], 1030 nM. Besides, the selectivity ratio in [3] was > 14; in data set [4] it was > 21.6.

What is called IC50 is the midpoint of a concentration-inhibition curve.
